Measurements of several laboratories.
Target: Homeodomain-interacting protein kinase 2 (HIPK2, Homo sapiens, UniProt Q9H2X6)

For C[C@@H](c1ccc(-n2cnc3c(N)ncnc32)cc1)N1CCc2nn(C)c(Cc3ccccc3)c2C1=O, the remaining binding was 80% (binding; competition with immobilised ligand; 0.1 µM).
Cc1cc(-n2nc(Cc3cc(F)cc(C(F)(F)F)c3)nc2C)ccc1C(N)=O has a remaining binding of 100% (cell-free assay; competition with immobilised ligand; 1 µM).
O=C(Nc1c[nH]nc1C(=O)NC1CCNCC1)c1cc(F)cc(F)c1 gave a remaining binding of 33% (binding; competition with immobilised ligand; 1 µM).
For CN(C)C(=O)Cn1cc(-c2nc(C3(c4ccc(-c5cnc(N)nc5)cc4)CC3)no2)cn1, the remaining binding was 94% (cell-free assay; competition with immobilised ligand; 1 µM).
With Nc1ncc2c(n1)-c1c([nH]c3ccc(C#CC4CC4)cc13)CCCC2 the remaining binding was 97% (binding; competition with immobilised ligand; 1 µM).
For CN(c1nccc(-c2cnn3ncccc23)n1)C1CC1, the remaining binding was 100% (binding; 1 µM).
CCN1CCN(Cc2ccc(C(=O)Nc3ccc(C)c(Oc4ccc5c(c4)CC(=O)N5)c3)cc2C(F)(F)F)CC1 has a remaining binding of 100% (binding; competition with immobilised ligand; 1 µM).
Cc1cnc(Nc2ccc(C(=O)N3CCC(N4CCCC4)CC3)cc2)nc1-c1cc2ccccc2s1 gave a remaining binding of 0.5% (binding; competition with immobilised ligand; 1 µM).
Cn1nc(C(F)(F)F)cc1-c1cnc(N2CCc3cc(S(=O)(=O)Nc4c(F)cc(Cl)cc4F)cc(N4CCCC4=O)c32)nc1 gave a remaining binding of 74% (cell-free assay; competition with immobilised ligand; 1 µM).
The remaining binding of O=C(NCCCN1CCOCC1)c1ccc(Nc2ncc(Cl)c(-c3ccc(Cl)s3)n2)cc1 is reported as 8.9% (binding; competition with immobilised ligand; 1 µM).
NS(=O)(=O)c1cc(NC(=O)C2(c3ccccc3Cl)CC2)ccc1Oc1cccc(Cl)c1 gave a remaining binding of 88% (cell-free assay; competition with immobilised ligand; 1 µM).
For COc1ccnn2ncc(-c3ccnc(N(C)C)n3)c12, the remaining binding was 71% (binding; 1 µM).
For O=C(NCc1ncc(C(F)(F)F)cc1Cl)c1ccc2c(c1)C1(CCS(=O)(=O)CC1)[C@@H](C1CC1)N2S(=O)(=O)c1ccc(F)cc1, the remaining binding was 72% (cell-free assay; competition with immobilised ligand; 1 µM).
With CN(C)c1nccc(-c2cnc3ncccn23)n1 the remaining binding was 36% (binding; 1 µM).
For O=C(c1ccc(Nc2nccc(-c3cc4ccccc4s3)n2)cc1)N1CCC(N2CCCC2)CC1, the remaining binding was 8.8% (binding; competition with immobilised ligand; 1 µM).
For C[C@H]1CCN(c2nccc(-c3cnn4ncccc34)n2)C1, the remaining binding was 45% (binding; 1 µM).
For CNC(=O)[C@@H]1CC[C@@H](n2c(-c3ccc4cnccc4c3)nc3ccc(C(=O)NCc4cccc(C(N)=O)c4)cc32)C1, the remaining binding was 100% (binding; competition with immobilised ligand; 1 µM).
Cc1cnn2ncc(-c3ccnc(N(C)C)n3)c2c1 gave a remaining binding of 63% (binding; 1 µM).
The remaining binding of CC(C)(O)c1cncc(-c2nc3ccc(F)cc3n2C2CC2)c1 is reported as 100% (cell-free assay; competition with immobilised ligand; 1 µM).
For C=CC(=O)N1CCC(C(=O)NCC(=O)N2CCN(c3nc(-c4cnc(N)nc4C(F)F)nc(N4CCOCC4)n3)CC2)CC1, the remaining binding was 83% (binding; competition with immobilised ligand; 1 µM).
The remaining binding of N[C@@H]1CCN(c2nccc(-c3cnn4ncccc34)n2)C1 is reported as 100% (binding; 1 µM).
c1cncc(-c2cccc(Nc3nccc(NC4CCCCC4)n3)c2)c1 has a remaining binding of 53% (binding; competition with immobilised ligand; 10 µM).
